Converted amounts (≈) assume the structure as drawn.
Tests used:
MRSA-252 = test: MIC, MRSA-252; type: cell-based, Staphylococcus aureus
B.subtilis NR-607 = test: MIC, B.subtilis NR-607; type: cell-based
MSSA = test: MIC, MSSA; type: cell-based, S. aureus
E.faecium 28977 = test: MIC, E.faecium 28977; type: cell-based
MRSA ATCC BAA-44 [1] = test: MIC by broth microdilution, MRSA BAA-44; type: cell-based, Staphylococcus aureus; conditions: MRSA BAA-44, compound alone
E.faecium HM-460 = test: MIC, E.faecium HM-460; type: cell-based
HeLa cells = test: HeLa growth inhibition; type: cell-based, human
MRSA ATCC BAA-44 [2] = test: Minimum re-sensitizing concentration; type: cell-based, Staphylococcus aureus; conditions: MRSA BAA-44, cefazolin
Method in brief: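 MRSA ATCC BAA-44. The test compound was combined with cefazolin, and the minimum resensitizing concentration (MRC) was reported in μg/mL. MIC alone was determined by standard CLSI broth microdilution. MIC and MRC values were confirmed in triplicate. RMA activity was expressed as the ratio MIC/MRC.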

[3] = Staphylococcus aureus, ATCCBAA44|BAA44|MRSA

Row | Compound | RMA activity (in words) (MRSA ATCC BAA-44 [2]) | other results
1 | 1-((6-chloro-2-(6-chlorobenzo[d]thiazol-2-yl)-2,3,4,9-tetrahydro-1H-pyrido[3,4-b]indol-4-yl)methyl)guanidine hydrochloride [12g] |  | MIC (MRSA-252): 2 µg/mL; MIC (B.subtilis NR-607): 2 µg/mL; MIC (MSSA): 0.5 µg/mL; MIC (E.faecium 28977): 2 µg/mL; MIC (MRSA ATCC BAA-44 [1]): 2 µg/mL; MIC (E.faecium HM-460): 4 µg/mL; GI50 (HeLa cells; 24 h): 14.1 µg/mL
2 | 6-Chloro-N-[3-(trifluoromethyl)phenyl]-1,3,4,9-tetrahydro-2H-pyrido[3,4-b]indole-2-carbothioamide [5c] |  | MIC (MRSA ATCC BAA-44 [1]): 2 µg/mL
3 | Nc1cc(Cl)c2nc(N3CCc4c([nH]c5ccc(Cl)cc45)C3)sc2c1 [4ad, 4-Chloro-2-(6-chloro-1,3,4,9-tetrahydro-2H-pyrido[3,4-b]indol-2-yl)-1,3-benzothiazol-6-amine] | good RMA activities | 
4 | Cl.NCC(=O)Nc1cc(Cl)c2nc(N3CCc4c([nH]c5ccc(Cl)cc45)C3)sc2c1 [4ae, 2-amino-N-(4-chloro-2-(6-chloro-1,3,4,9-tetrahydro-2H-pyrido[3,4-b]indol-2-yl)benzo[d]thiazol-6-yl)acetamide hydrochloride] |  | antibacterial activity, MIC (in words) (MRSA ATCC BAA-44 [1]): excellent MICs
5 | FC(F)(F)c1cccc2sc(N3CCc4c([nH]c5ccc(Cl)cc45)C3)nc12 [4af, 6-Chloro-2-[4-(trifluoromethyl)-1,3-benzothiazol-2-yl]-2,3,4,9-tetrahydro-1H-pyrido[3,4-b]indole] | good RMA activities | GI50 worse than R^9-Cl analog 4w (HeLa cells): 3 fold
6 | CNc1cc(C(F)(F)F)c2nc(N3CCc4c([nH]c5ccc(Cl)cc45)C3)sc2c1 [4ai, 2-(6-Chloro-1,3,4,9-tetrahydro-2H-pyrido[3,4-b]indol-2-yl)-N-methyl-4-(trifluoromethyl)-1,3-benzothiazol-6-amine] | good RMA activities | 
7 | Cl.NCCNc1cc(C(F)(F)F)c2nc(N3CCc4c([nH]c5ccc(Cl)cc45)C3)sc2c1 [4aj, N1-(2-(6-chloro-1,3,4,9-tetrahydro-2H-pyrido[3,4-b]indol-2-yl)-4-(trifluoromethyl)benzo[d]thiazol-6-yl)ethane-1,2-diamine hydrochloride] |  | antibacterial activity, MIC (in words) (MRSA ATCC BAA-44 [1]): excellent MICs
8 | Clc1ccc2[nH]c3c(c2c1)CCN(c1nc2ccccc2s1)C3 [4b, 2-(1,3-Benzothiazol-2-yl)-6-chloro-2,3,4,9-tetrahydro-1H-pyrido[3,4-b]indole] | no RMA activity | 
9 | Cc1ccc2nc(N3CCc4c([nH]c5ccc(Cl)cc45)C3)sc2c1 [4c, 6-Chloro-2-(6-methyl-1,3-benzothiazol-2-yl)-2,3,4,9-tetrahydro-1H-pyrido[3,4-b]indole] | no RMA activity | 
10 | Clc1ccc2[nH]c3c(c2c1)CCN(c1nc2ncccc2s1)C3 [4d, 6-Chloro-2-([1,3]thiazolo[4,5-b]pyridin-2-yl)-2,3,4,9-tetrahydro-1H-pyrido[3,4-b]indole] | abolished | 
11 | FC(F)(F)c1cnc2nc(N3CCc4c([nH]c5ccc(Cl)cc45)C3)sc2c1 [4e, 6-Chloro-2-[6-(trifluoromethyl)[1,3]thiazolo[4,5-b]pyridin-2-yl]-2,3,4,9-tetrahydro-1H-pyrido[3,4-b]indole] | abolished | 
12 | CCOC(=O)C1c2[nH]c3ccc(Cl)cc3c2CCN1c1nc2ccc(Cl)cc2s1 (stereo not shown) [4l, Ethyl 6-chloro-2-(6-chloro-1,3-benzothiazol-2-yl)-2,3,4,9-tetrahydro-1H-pyrido[3,4-b]indole-1-carboxylate] | abolished | 
13 | COC(=O)C1Cc2c([nH]c3ccc(Cl)cc23)CN1c1nc2ccc(Cl)cc2s1 (stereo not shown) [4m, Methyl 6-chloro-2-(6-chloro-1,3-benzothiazol-2-yl)-2,3,4,9-tetrahydro-1H-pyrido[3,4-b]indole-3-carboxylate] | abolished | MIC (MRSA ATCC BAA-44 [1]): >64 µg/mL
14 | CCn1c2c(c3cc(Cl)ccc31)CCN(c1nc3ccc(Cl)cc3s1)C2 [4o, 6-Chloro-2-(6-chloro-1,3-benzothiazol-2-yl)-9-ethyl-2,3,4,9-tetrahydro-1H-pyrido[3,4-b]indole] | abolished | 
15 | Clc1ccc2[nH]c3c(c2c1)CCN(c1nc2ccc(Br)cc2s1)C3 [4p, 2-(6-Bromo-1,3-benzothiazol-2-yl)-6-chloro-2,3,4,9-tetrahydro-1H-pyrido[3,4-b]indole] | retained the RMA activity | 
16 | FC(F)(F)Oc1ccc2nc(N3CCc4c([nH]c5ccc(Cl)cc45)C3)sc2c1 [4t, 6-Chloro-2-[6-(trifluoromethoxy)-1,3-benzothiazol-2-yl]-2,3,4,9-tetrahydro-1H-pyrido[3,4-b]indole] | lost the RMA activity completely | 
17 | Clc1ccc2[nH]c3c(c2c1)CCN(c1nc2cccc(Cl)c2s1)C3 [4u, 6-Chloro-2-(7-chloro-1,3-benzothiazol-2-yl)-2,3,4,9-tetrahydro-1H-pyrido[3,4-b]indole] | reduced RMA activity | 
18 | Clc1ccc2sc(N3CCc4c([nH]c5ccc(Cl)cc45)C3)nc2c1 [4v, 6-Chloro-2-(5-chloro-1,3-benzothiazol-2-yl)-2,3,4,9-tetrahydro-1H-pyrido[3,4-b]indole] | no RMA activity | 
19 | Clc1ccc2[nH]c3c(c2c1)CCN(c1nc2c(Cl)cccc2s1)C3 [4w, 6-Chloro-2-(4-chloro-1,3-benzothiazol-2-yl)-2,3,4,9-tetrahydro-1H-pyrido[3,4-b]indole] | maintained similar RMA activity | 
20 | Clc1cc(Cl)c2nc(N3CCc4c([nH]c5ccc(Cl)cc45)C3)sc2c1 [4x, 6-Chloro-2-(4,6-dichloro-1,3-benzothiazol-2-yl)-2,3,4,9-tetrahydro-1H-pyrido[3,4-b]indole] |  | antibacterial activity, MIC (in words) (MRSA ATCC BAA-44 [1]): excellent MICs
21 | Clc1ccc2[nH]c3c(c2c1)CCN(c1nc2c(Cl)c(Cl)c(Cl)cc2s1)C3 [4y, 6-Chloro-2-(4,5,6-trichloro-1,3-benzothiazol-2-yl)-2,3,4,9-tetrahydro-1H-pyrido[3,4-b]indole] |  | antibacterial activity, MIC (in words) (MRSA ATCC BAA-44 [1]): excellent MICs
22 | Cc1nnc(SCC2=C(C(=O)O)N3C(=O)[C@@H](NC(=O)Cn4cnnn4)[C@H]3SC2)s1 [Cefazolin, reference compound] |  | MIC (MRSA ATCC BAA-44 [1]; [3]): 256 µg/mL (≈ 563 µM)
23 | CO/N=C(\C(=O)N[C@@H]1C(=O)N2C(C(=O)O)=C(COC(N)=O)CS[C@H]12)c1ccco1 [Cefuroxime, reference compound] |  | MIC (MRSA ATCC BAA-44 [1]): 256 µg/mL (≈ 603 µM); MIC (MRSA ATCC BAA-44 [1]; [3]): 128 µg/mL (≈ 302 µM)
24 | O=C(O)C1CN(c2nc3ccc(Cl)cc3s2)Cc2[nH]c3ccc(Cl)cc3c21 (stereo not shown) [compound 8, 6-Chloro-2-(6-chlorobenzo[d]thiazol-2-yl)-2,3,4,9-tetrahydro-1H-pyrido[3,4-b]indole-4-carboxylic acid] | significantly decreased or abolished | 
25 | CN(C)C(=O)C1CN(c2nc3ccc(Cl)cc3s2)Cc2[nH]c3ccc(Cl)cc3c21 (stereo not shown) [compound 9, 6-Chloro-2-(6-chlorobenzo[d]thiazol-2-yl)-N,N-dimethyl-2,3,4,9-tetrahydro-1H-pyrido[3,4-b]indole-4-carboxamide] | significantly decreased or abolished | 
